Key:
Assay type in all cases: cell-based
[1] = system: receptors incorporating NR1wt and NR2Awt, NR2Bwt, NR2Dwt, NR2B-(2A NTD), NR2B-(2A NTD+L) or NR2D-(2A NTD+L); experiment: Zinc sensitivity; conditions: zinc dose-response, all constructs of Fig. 3a
Procedure, shortened: (§1)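 Two-electrode voltage clamp was run at −60 mV at room temperature on oocytes nuclear-injected with NR1 and NR2 cDNAs (10 ng/µl, 1:1). […] Free zinc was buffered with tricine 10 mM (1 nM–1 µM) or ADA 1 mM (0.1–100 nM), and "0" zinc contained 10 µM DTPA. Dose-response curves gave IC50 and maximal inhibition.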

[2] = target: NR1wt/NR2B-(2A NTD) receptors; experiment: Zinc sensitivity
Procedure, shortened: as §1

[3] = target: NR1wt/NR2B-(2A NTD+L) receptors; experiment: Zinc sensitivity
Procedure, shortened: as §1

[4] = target: NR1wt/NR2D-(2A NTD+L) receptors; experiment: Zinc sensitivity
Procedure, shortened: as §1

[5] = target: NR1wt/NR2Awt receptors (Homo sapiens, UniProt Q05586+Q12879); experiment: Zinc sensitivity
Procedure, shortened: as §1

[6] = target: NR1wt/NR2Bwt receptors (Homo sapiens, UniProt Q05586+Q13224); experiment: Zinc sensitivity
Procedure, shortened: as §1

[7] = target: T1, NR1wt/NR2Dwt receptors (Rattus norvegicus, UniProt P35439+Q62645); experiment: Zinc sensitivity
Procedure, shortened: as §1

[8] = system: NR1-A652C/NR2A-(2D NTD+L) receptors; experiment: MTSEA-induced potentiation of currents; conditions: NR2A-(2D NTD+L) vs NR2Awt
[9] = system: NR1-A652C/NR2D-ΔNTD receptors; experiment: MTSEA-induced potentiation of currents; conditions: NR2D-ΔNTD vs NR2D
[10] = target: NR1-A652C/NR2D receptors (Homo sapiens, UniProt O15399+Q05586, A652C); experiment: MTSEA-induced potentiation of currents; conditions: NR2D-containing receptors (NR1-A652C)
[11] = system: NR1wt/NR2D-(2A NTD+L) receptors; experiment: Kinetics of inhibition by MK-801, oocyte voltage-clamp; conditions: trace of Fig. 1f
[12] = system: NR1wt/NR2D-ΔNTD receptors; experiment: as above; conditions: trace of Fig. 1f
[13] = target: T1, NR1wt/NR2Dwt receptors; experiment: as above; conditions: trace of Fig. 1f
[14] = system: NR1wt/NR2A-(2D NTD+L) receptors; experiment: as above; conditions: NR2A-(2D NTD+L) vs NR2Awt

T1 sequence (Q62645 28-1323, other chains not shown): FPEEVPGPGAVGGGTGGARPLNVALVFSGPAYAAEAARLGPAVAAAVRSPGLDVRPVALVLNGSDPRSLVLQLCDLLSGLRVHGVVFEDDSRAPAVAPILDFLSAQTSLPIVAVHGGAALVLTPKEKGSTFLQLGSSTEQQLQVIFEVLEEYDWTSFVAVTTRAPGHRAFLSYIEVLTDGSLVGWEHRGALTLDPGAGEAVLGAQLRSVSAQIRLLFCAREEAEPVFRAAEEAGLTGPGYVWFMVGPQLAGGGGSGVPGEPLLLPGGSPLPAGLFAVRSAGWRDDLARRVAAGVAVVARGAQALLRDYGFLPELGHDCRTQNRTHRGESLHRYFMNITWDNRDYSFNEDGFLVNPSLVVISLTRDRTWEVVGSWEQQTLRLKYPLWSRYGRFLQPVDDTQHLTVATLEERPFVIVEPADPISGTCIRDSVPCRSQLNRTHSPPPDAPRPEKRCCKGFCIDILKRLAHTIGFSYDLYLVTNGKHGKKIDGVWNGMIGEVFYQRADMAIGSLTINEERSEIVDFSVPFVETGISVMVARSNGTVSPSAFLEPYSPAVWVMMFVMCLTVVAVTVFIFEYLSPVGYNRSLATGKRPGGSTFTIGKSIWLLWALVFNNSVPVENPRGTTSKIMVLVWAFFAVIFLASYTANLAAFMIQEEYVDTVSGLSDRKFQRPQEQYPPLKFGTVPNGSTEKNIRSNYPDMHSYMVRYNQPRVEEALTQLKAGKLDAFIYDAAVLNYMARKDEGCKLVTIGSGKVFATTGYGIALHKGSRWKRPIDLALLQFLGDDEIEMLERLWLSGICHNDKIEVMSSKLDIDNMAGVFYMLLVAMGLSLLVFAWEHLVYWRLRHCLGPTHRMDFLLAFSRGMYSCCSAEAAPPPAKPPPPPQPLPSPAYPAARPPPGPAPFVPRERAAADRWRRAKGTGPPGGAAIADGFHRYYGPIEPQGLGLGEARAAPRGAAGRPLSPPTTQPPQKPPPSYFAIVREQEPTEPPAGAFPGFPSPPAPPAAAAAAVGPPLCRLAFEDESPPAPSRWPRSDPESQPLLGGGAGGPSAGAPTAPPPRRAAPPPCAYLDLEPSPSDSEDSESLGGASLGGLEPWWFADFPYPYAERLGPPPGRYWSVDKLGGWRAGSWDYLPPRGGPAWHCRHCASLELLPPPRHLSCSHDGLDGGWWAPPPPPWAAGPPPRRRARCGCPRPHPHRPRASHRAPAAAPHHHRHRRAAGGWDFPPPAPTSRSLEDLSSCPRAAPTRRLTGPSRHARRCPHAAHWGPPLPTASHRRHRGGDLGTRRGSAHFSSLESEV
Chain of NR1wt/NR2Awt receptors (Q12879 23-1464, other chains not shown): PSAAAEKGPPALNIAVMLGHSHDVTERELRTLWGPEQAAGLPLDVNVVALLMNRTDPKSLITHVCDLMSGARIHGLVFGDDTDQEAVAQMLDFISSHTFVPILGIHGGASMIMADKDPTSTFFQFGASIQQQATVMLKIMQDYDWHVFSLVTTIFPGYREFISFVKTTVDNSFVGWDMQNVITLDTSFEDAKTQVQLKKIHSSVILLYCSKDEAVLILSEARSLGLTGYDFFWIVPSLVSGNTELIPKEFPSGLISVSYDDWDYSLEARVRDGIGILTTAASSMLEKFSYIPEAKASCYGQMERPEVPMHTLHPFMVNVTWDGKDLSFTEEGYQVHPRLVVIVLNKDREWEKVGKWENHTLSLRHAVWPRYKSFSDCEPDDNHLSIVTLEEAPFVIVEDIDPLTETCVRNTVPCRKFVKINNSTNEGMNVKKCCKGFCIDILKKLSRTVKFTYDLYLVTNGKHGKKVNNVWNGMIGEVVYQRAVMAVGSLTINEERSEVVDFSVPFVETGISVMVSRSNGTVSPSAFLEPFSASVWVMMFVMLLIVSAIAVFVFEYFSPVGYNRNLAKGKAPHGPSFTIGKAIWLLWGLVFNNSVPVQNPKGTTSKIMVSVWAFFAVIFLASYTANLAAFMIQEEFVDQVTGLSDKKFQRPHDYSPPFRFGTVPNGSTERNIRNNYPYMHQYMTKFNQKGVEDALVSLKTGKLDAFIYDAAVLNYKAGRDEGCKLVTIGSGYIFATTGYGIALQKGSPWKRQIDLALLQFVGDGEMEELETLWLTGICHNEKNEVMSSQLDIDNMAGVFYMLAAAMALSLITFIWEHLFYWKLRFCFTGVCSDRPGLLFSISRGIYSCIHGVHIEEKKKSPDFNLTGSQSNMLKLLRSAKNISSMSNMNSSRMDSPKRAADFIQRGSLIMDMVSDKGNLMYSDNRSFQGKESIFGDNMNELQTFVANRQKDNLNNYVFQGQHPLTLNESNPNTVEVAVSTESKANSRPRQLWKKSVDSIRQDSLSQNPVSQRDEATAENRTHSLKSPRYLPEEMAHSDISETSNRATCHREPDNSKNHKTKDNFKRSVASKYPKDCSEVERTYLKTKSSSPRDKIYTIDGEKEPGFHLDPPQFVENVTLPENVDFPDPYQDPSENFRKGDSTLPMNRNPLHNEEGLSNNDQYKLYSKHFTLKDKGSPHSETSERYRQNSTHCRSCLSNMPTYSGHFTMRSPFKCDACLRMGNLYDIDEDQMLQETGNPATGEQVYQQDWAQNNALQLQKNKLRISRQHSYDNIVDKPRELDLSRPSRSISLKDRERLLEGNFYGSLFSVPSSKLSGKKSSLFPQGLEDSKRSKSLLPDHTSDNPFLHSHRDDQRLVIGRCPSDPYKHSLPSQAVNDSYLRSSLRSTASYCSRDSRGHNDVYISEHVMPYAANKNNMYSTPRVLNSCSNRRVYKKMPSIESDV
Chain of NR1wt/NR2Bwt receptors (Q13224 27-1484, other chains not shown): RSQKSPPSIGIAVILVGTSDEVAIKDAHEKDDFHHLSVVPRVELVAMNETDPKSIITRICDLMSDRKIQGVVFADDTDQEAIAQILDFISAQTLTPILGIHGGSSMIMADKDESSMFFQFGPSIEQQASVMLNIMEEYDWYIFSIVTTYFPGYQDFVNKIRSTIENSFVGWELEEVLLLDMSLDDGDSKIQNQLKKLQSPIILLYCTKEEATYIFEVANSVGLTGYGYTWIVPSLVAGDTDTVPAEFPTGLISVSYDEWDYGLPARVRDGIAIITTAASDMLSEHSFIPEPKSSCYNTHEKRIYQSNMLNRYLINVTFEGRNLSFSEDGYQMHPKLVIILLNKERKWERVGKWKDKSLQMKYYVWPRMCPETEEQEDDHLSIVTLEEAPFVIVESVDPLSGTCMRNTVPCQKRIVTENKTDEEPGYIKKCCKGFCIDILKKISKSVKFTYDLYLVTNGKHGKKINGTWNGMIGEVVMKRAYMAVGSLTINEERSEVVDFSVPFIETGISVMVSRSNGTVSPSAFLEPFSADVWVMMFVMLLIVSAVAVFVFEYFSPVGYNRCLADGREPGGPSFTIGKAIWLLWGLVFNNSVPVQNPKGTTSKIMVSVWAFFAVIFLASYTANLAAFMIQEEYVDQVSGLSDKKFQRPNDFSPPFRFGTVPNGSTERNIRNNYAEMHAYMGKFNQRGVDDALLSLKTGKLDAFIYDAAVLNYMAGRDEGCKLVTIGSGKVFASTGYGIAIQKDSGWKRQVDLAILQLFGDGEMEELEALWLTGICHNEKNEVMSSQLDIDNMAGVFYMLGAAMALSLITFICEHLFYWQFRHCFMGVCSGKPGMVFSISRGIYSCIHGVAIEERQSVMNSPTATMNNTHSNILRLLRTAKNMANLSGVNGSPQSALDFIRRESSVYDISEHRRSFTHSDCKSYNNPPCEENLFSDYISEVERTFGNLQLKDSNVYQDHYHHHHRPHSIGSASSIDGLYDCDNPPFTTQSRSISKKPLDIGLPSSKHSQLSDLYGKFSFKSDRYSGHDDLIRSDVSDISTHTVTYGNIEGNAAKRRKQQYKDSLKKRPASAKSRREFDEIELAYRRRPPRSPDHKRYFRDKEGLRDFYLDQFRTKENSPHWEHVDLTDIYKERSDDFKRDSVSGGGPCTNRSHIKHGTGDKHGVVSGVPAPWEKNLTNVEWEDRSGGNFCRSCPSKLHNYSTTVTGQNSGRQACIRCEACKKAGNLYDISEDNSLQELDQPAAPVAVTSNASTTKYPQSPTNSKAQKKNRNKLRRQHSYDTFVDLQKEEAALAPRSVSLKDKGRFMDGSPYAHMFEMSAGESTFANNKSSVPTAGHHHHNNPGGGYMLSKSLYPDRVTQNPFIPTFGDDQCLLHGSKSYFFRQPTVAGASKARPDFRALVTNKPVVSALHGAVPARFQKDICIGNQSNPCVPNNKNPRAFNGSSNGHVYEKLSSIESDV

[Zn+2] [Zinc, zinc]
nH [1]: 0.9–1.2
IC50 [2]: 0.2 nM
Inhibmax [2]: 83%
IC50 [3]: 5.4 nM
Inhibmax [3]: 86%
IC50 [4]: 1.5 nM
Inhibmax [4]: 90%
IC50 [5]: 7.5 nM
Inhibmax [5]: 81%
IC50 [6]: 720 nM
Inhibmax [6]: 98%
IC50 [7]: 7800 nM
Inhibmax [7]: 100%

Br.CS(=O)(=O)SCCN [MTSEA, 2-aminoethylmethanethiosulfonatehydrobromide]
Higher MTSEA-potentiation than NR2Awt-containing receptors [8]: 17 fold
Decrease in MTSEA potentiation on deleting the NR2D-NTD [9]: 4 fold
MTSEA-induced potentiation [10]: ~ 300 fold

C[C@]12N[C@H](Cc3ccccc31)c1ccccc12 [MK-801]
τon of inhibition by MK-801 [11]: 1.6 s
τon of inhibition by MK-801 [12]: 5.7 s
τon of inhibition by MK-801 [13]: 32 s
MK-801 inhibition slower than at NR2Awt-containing receptors [14]: 15 fold

From PMC2711440 (Nature, 2009)
